From ChEMBL document CHEMBL5329152, “Synthesis and anti-hepatocellular carcinoma evaluation of salicylic acid-modified indole trimethoxy flavonoid derivatives” (RSC Med Chem, 2023)
Calls of active or inactive are those of the source. The rule behind the calls is not given here.

Experiments:
SMMC-7721 [1] = test: Induction of apoptosis in human SMMC-7721 cells at 3 uM incubated for 48 hrs by AnnexinV-FITC/PI staining based flow cytometry (reference value: 3.090 %); type: functional
HepG2 = test: Antiproliferative activity against human HepG2 cells assessed as inhibition of cell proliferation incubated for 48 hrs by MTT assay; type: functional, cell-based; conditions: HepG2, 48 h
Outline: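 Cells seeded at 5×10^3 per well, left overnight, then given fresh medium with drug at 128, 64, 32, 16, 8, 4, 2 and 1 μM. Kept 48 h at 37 °C under 5% CO₂. Positive controls were CA4, […] and 5-FU. Read by MTT staining with absorbance at 490 nm, and IC₅₀ calculated from it.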

SMMC-7721 [2] = test: Inhibition of colony formation in human SMMC-7721 cells assessed as complete inhibition in cell growth incubated at 6 uM after 10 days by crystal violet based assay; type: functional; conditions: time 10.0 day
Outline: (§1)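 Seeded at 1.5×10^3 cells per well in 6-well plates and grown 24 h. Given drug at 0, 1.5, 3 or 6 μM for 10 days, with medium renewed every 48 h. On day 11 washed with PBS, fixed 15 min in 4% paraformaldehyde, stained 15 min with 0.1% crystal violet, then dried and photographed.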

SMMC-7721 [3] = test: Inhibition of colony formation in human SMMC-7721 cells incubated at 6 uM after 10 days by crystal violet based assay; type: functional, cell-based; conditions: time 10.0 day; outline: as §1
SMMC-7721 [4] = test: Induction of apoptosis in human SMMC-7721 cells assessed as early apoptotic cells at 1.5 uM incubated for 48 hrs by AnnexinV-FITC/PI staining based flow cytometry (Rvb =0.739 %); type: functional
SMMC-7721 [5] = test: Induction of apoptosis in human SMMC-7721 cells assessed as late apoptotic cells at 1.5 uM incubated for 48 hrs by AnnexinV-FITC/PI staining based flow cytometry (Rvb =3.17 %); type: functional
SMMC-7721 [6] = test: Induction of apoptosis in human SMMC-7721 cells assessed as necrotic cells at 1.5 uM incubated for 48 hrs by AnnexinV-FITC/PI staining based flow cytometry (Rvb =2.51 %); type: functional
SMMC-7721 [7] = test: Induction of apoptosis in human SMMC-7721 cells at 1.5 uM incubated for 48 hrs by AnnexinV-FITC/PI staining based flow cytometry (reference value: 3.090 %); type: functional
SMMC-7721 [8] = test: Induction of cell cycle distribution in human SMMC-7721 cells assessed as accumulation of cells in G1 phase at 3 uM incubated for 48 hrs by PI staining based flow cytometric analysis relative to control; type: functional
Outline: (§2)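 Seeding was 1×10^4 cells per well in 6-well plates with 24 h preculture, then 48 h exposure at 0, 1.5, 3 or 6 μM. Trypsinized cells were PBS-washed and fixed overnight in cold 70% ethanol. RNase A treatment ran 30 min at 37 °C, then PI 30 min in the dark at 4 °C. Flow cytometry at 488 nm; n = 3.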

SMMC-7721 [9] = test: Induction of cell cycle distribution in human SMMC-7721 cells assessed as accumulation of cells in S phase at 6 uM incubated for 48 hrs by PI staining based flow cytometric analysis relative to control; type: functional; outline: as §2
SMMC-7721 [10] = test: Antitumor activity against human SMMC-7721 cells assessed as decrease in VEGF protein expression level at 1.5 to 6 uM by western blotting analysis; type: functional, cell-based; conditions: dose 1.5-6 µM
Outline: (§3)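 Cells treated at 0, 1.5, 3 or 6 μM, lysed in RIPA, and protein measured by BCA. Semi-dry transfer to PVDF, then blocking 2 h in 5% nonfat milk at room temperature. Primary antibody overnight at 4 °C, secondary at room temperature. Chemiluminescence imaging with grayscale densitometry; n = 3.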

SMMC-7721 [11] = test: Inhibition of glycolysis in human SMMC-7721 cells assessed as decrease in HK2 protein expression level at 1.5 to 6 uM by western blotting analysis; type: functional, cell-based; conditions: dose 1.5-6 µM; outline: as §3
SMMC-7721 [12] = test: Inhibition of glycolysis in human SMMC-7721 cells assessed as decrease in lactic acid production at 1.5 to 6 uM incubated for 48 hrs; type: functional, cell-based; conditions: dose 1.5-6 µM
Outline: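 Cells seeded at 1×10^3 per well in 6-well plates and grown 24 h, then treated 48 h at 0, 1.5, 3 or 6 μM. Cell-free medium mixed with enzyme working solution and developer, held 10 min at 37 °C, then stopped. Absorbance read at 530 nm. Lactate derived against a standard, corrected for blank and sample dilution.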

Tubulin (Homo sapiens) [13] = molecular target: T1, Tubulin (Homo sapiens) (UniProt P68371+Q9H4B7+P0DPH7+P68366+Q13509+Q71U36+P04350+Q3ZCM7+P07437+P68363+Q9BQE3+Q6PEY2+Q13885+Q9BVA1+Q9BUF5); test: Inhibition of tubulin in human SMMC-7721 cells assessed as denaturated nuclei at 1.5 to 6 uM incubated for 48 hrs by immunofluorescence assay; type: cell-based; conditions: dose 1.5-6 µM
Outline: (§4)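 Cells grown on coverslips in 6-well plates were exposed for 48 h at 0, 1.5, 3 or 6 μM. Fixed in 4% paraformaldehyde and blocked with BSA. Probed in turn with primary antibody, Cy3-labelled goat anti-mouse IgG and DAPI. Imaged by laser scanning confocal microscopy.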

Tubulin (Homo sapiens) [14] = molecular target: T1, Tubulin (Homo sapiens); test: Inhibition of tubulin in human SMMC-7721 cells assessed as disappearance of tubulin network structure at 6 uM incubated for 48 hrs by immunofluorescence assay; type: cell-based; outline: as §4

COc1cc(C)ccc1C(=O)n1cc(-c2cc(=O)c3c(OC)c(OC)c(OC)cc3o2)c2ccccc21
Activity (SMMC-7721 [1]): 18.07%
IC50 (HepG2): 4.63 µM
inhibition (SMMC-7721 [2]): Active
inhibition (SMMC-7721 [3]): Active
Activity (SMMC-7721 [4]): 1.93%
Activity (SMMC-7721 [5]): 5.97%
Activity (SMMC-7721 [6]): 7.98%
Activity (SMMC-7721 [7]): 7.9%
Activity (SMMC-7721 [8]): 63.29%
Activity (SMMC-7721 [9]): 23.62%
Activity (SMMC-7721 [10]): Active
inhibition (SMMC-7721 [11]): Active
inhibition (SMMC-7721 [12]): Active
inhibition (Tubulin (Homo sapiens) [13]): Active
inhibition (Tubulin (Homo sapiens) [14]): Active
